High-throughput results: PubChem, several laboratories
Only some compounds are listed: those with a hit (about 2.1% of all), similar ones and a draw of the others.
Ba/F3 V617F tox – loss of viability in JAK2V617F-driven Ba/F3 cells | hit rate 1.1% among 220,000 | Ba/F3 EpoR-JAK2V617F viability, ATP luminescence | inhibition, % at 5.6 µM;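 active means inhibition above the campaign mean plus 3 SD over all tested compounds, cut at about 24% in these data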;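 further: cytokine-independent growth of Ba/F3 cells driven by EpoR plus mutant JAK2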
BaF3 parental – reduces parental Ba/F3 cell viability, JAK2V617F counter-screen; hit rate 1.1% among 220,000; CellTiter-Glo ATP luminescence; AID 1486; inhibition, % at 5.6 µM;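 active means inhibition above a per-campaign cutoff, the mean inhibition of all tested compounds plus 3 SD, cut at about 27% in these data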
b-catenin transl – beta-catenin nuclear translocation modulation. HeLa beta-catenin nuclear translocation, immunofluorescence imaging. nuclear translocation activity, % at 5 µM. hit rate 0.3% among 190,000. AID 1665;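 active means nuclear translocation activity above 50% at 5 µM, with a well cell count of 50 or more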;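 further: per-cell ratio of nuclear to cytoplasmic median beta-catenin stain intensity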
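Read-out: Nuclear/cytoplasmic beta-catenin signal ratio, % activation | Assay system: Human HeLa cell line | Times: 24 h compound exposure at 37°C, 5% CO2 | Signal: Fluorescence imaging of beta-catenin antibody stain plus DAPI | Dosing: 5 µM primary, 0.02–20 µM confirmation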
KLF5 inhibitor – suppresses KLF5 promoter-driven expression | DLD-1 KLF5 promoter-luciferase reporter, luminescence | inhibition, % at 5 µM | hit rate 0.23% among 290,000;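 active means inhibition above a per-plate limit of that plate's mean compound inhibition plus 3 SD, cut at about 60% in these data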;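 further: higher means less KLF5 promoter-driven luciferase light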
IEC-6 tox – IEC-6 cytotoxicity, counter-screen for KLF5 inhibitors; luminescence viability; inhibition, % at 5 µM; hit rate 0.78% among 290,000; in the data active means inhibition above about 22%
MT stabilize HCS – microtubule stabilizers in HeLa cells; AID 2205; hit rate 0.83% among 200,000; HeLa tubulin immunostaining HCS, 24 h; share of cells brighter than vehicle mean+2SD; % tubulin-high responders, % at 10 µM;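 active means plate Z-score above 3 for both tubulin-high and condensed-nucleus cell shares, with cell loss under 80%, at 10 µM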;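 further: anti alpha tubulin signal scored within the nucleus-defined area of each cell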
Hits are given with their value; 0 = inactive; - = no result shown.

SMILES	Ba/F3 V617F tox	BaF3 parental	b-catenin transl	KLF5 inhibitor	IEC-6 tox	MT stabilize HCS
O=C(Nc1nc(-c2ccccn2)cs1)c1cc(Cl)ccc1[N+](=O)[O-]	72	61	0	64	83	0
CCOc1ccc(CNC(=O)c2cccc(NC(=O)C3=C(C)OCCS3)c2)cc1	-	-	-	0	0	-
COc1cc(C)c(Cl)cc1S(=O)(=O)n1cnc(C)c1	0	0	-	0	0	0
Cn1cc(C(C[N+](=O)[O-])c2ccccc2)c2ccccc21 (centres undefined)	-	-	-	0	0	-
C/C(=N\NC(=O)c1nnn(-c2nonc2N)c1CN(C)c1ccccc1)c1ccccn1	-	-	-	62	38	-
Cc1cc(C(=O)Nc2sc3c(c2C#N)CCCC3)no1	0	0	0	0	0	18
O=C(C1CCCO1)N1CCN(C(=S)Nc2ccc(Cl)cc2)CC1 (centres undefined)	38.6	30.0	0	0	0	0
COc1ccc(CNC(C)C2COc3ccccc3O2)c(OC)c1 (centres undefined)	0	95.9	0	0	0	0
c1ccc(-c2c[n+]3c(n2-c2ccccc2)CCC3)cc1	71	65	0	0	0	-
COc1ccc2c(COC(=O)c3cccc(S(=O)(=O)NCC(C)C)c3)cc(=O)oc2c1	-	-	-	0	0	-
Cc1ccc(Sc2cnc(N)nc2C)cc1	0	0	0	0	0	0
N#CC[n+]1cc(-c2ccc(Cl)cc2)n2c1CCC2	0	0	0	0	0	0
Cc1nn(-c2ccccc2)c(Cl)c1/C=N/NC(=O)c1[nH]ncc1Br	-	-	-	0	0	-
Cc1nsc2c1ccc1ccccc12	0	0	0	0	0	0
COc1ccc(C2=NNC(c3cccnc3)=Nc3ccc(OC)cc32)cc1	0	0	0	0	0	13
O=C1CCC(C(=O)N2CCCC(C(=O)c3ccc4c5c(cccc35)CC4)C2)=NN1 (centres undefined)	0	0	0	0	0	33
COc1ccccc1-n1cnc2cc(NCc3ccccc3O)ccc21	0	0	0	0	0	-
CC(=O)c1ccc(NS(=O)(=O)c2cc(-c3cnc(C4CC4)o3)ccc2C)cc1	-	-	-	0	0	-
COc1cc(OC)c(C2=NOC(C(=O)NCc3ccc4c(c3)OCO4)C2)cc1Cl (centres undefined)	0	0	-	0	0	23.1
CCOC(=O)c1c(CN2CCN(c3ccccc3)CC2)oc2ccc(O)cc12	0	0	0	0	0	13
CN(C)c1cc[n+](CC(=O)N2CCCc3ccccc32)cc1	52	63	0	0	0	0
CC(C)(C)OC(=O)N1CCC(c2c(C(=O)NCC3CCN(C4CCCC4)C3)cnn2-c2cccc(Cl)c2)CC1 (centres undefined)	-	-	-	0	0	-
Cc1ccc(/C=N/NC(=O)c2cc(C3CC3)nc3ccccc23)o1	0	0	0	0	0	23
CC(C)Cn1c(C(C)C)nc([N+](=O)[O-])c1S(=O)(=O)c1ccc(F)cc1	0	0	0	0	0	0
CCOC(=O)N1CCC(n2c(SCC(=O)NCCC3=CCCCC3)nc3ccccc3c2=O)CC1	0	0	0	0	0	0
SMILES	Ba/F3 V617F tox	BaF3 parental	b-catenin transl	KLF5 inhibitor	IEC-6 tox	MT stabilize HCS
O=c1[nH]c(SCc2ccc(Cl)cc2)nc2ccccc12	0	0	0	0	0	0
COCC(C)NC(=O)NC1(C(F)(F)F)Oc2ccc(Cl)cc2O1 (centres undefined)	38	35	0	0	0	0
O=C(Nc1nc(-c2ccccn2)cs1)c1cccc(-n2cnnn2)c1	52.7	62.9	0	0	0	-
CCOc1ccc(/C=C2\C(=O)c3ccccc3OC2c2ccccc2)cc1 (centres undefined)	0	0	-	0	0	35.6
Cc1cccc(N=C2NC(=O)c3cc([N+](=O)[O-])ccc32)c1	0	0	0	0	0	0
COc1ccc(CNC(=O)CSc2nnc(-c3cccnc3)n2N)cc1	0	82	0	0	0	0
CC(=O)Nc1ncc(Cc2cccc(Cl)c2)s1	34	28	0	0	0	0
CC1=Nc2cc(C(=O)NCCCN3CCOCC3)ccc2Sc2c(C)ccc(C)c21	-	-	-	0	0	-
Cc1[nH]c(=S)[nH]c(=O)c1Cc1ccc(OCC(C)C)cc1	0	0	0	0	0	15
COc1cc(Cl)c(C)cc1NC(=O)CCNC(=O)c1ccco1	-	-	-	0	0	-
O=C(/C=C/c1ccc(Br)cc1)N1CCN(c2cccc(C(F)(F)F)c2)CC1	0	0	0	0	0	0
O=C(/C=C/c1cccs1)N1CCC2(CC1)Oc1ccc(Cl)cc1C(=O)C21CC(c2cccnc2)=NO1 (centres undefined)	-	-	52	-	-	-
COc1cc(/C=N/NC(=O)c2csc3c2CCCC3)cc(OC)c1O	0	0	0	0	0	0
CC(C)Cn1c([N+](=O)[O-])nc2c1c(=O)[nH]c(=O)n2C	0	0	0	0	0	-
c1ccc(-c2nnc(-c3ccccn3)nc2NC2CCCCC2)cc1	64	94	0	0	0	0
O=C(Nc1cccc([N+](=O)[O-])c1)Nc1cccs1	0	0	0	0	0	0
COc1ccccc1N1CCN(C(=O)c2oc3ccc(Br)cc3c2C)CC1	0	0	0	0	0	15
O=C(Nc1ncc(Cc2cccc([N+](=O)[O-])c2)s1)c1ccco1	0	27	0	0	0	0
CCc1ccc(CCC(=O)Nc2ncc(Cc3ccccc3Cl)s2)o1	0	0	150	0	0	12
CCc1nnc(NC(=O)CSc2nnc(-c3ccccc3O)n2-c2ccc(C)cc2C)s1	0	0	0	0	0	37.9
CNc1ccc(Br)cc(C(=O)/C=C/c2cccc(OC)c2)c1=O	0	0	0	0	0	13
NC(=O)c1ccccc1NC(=O)CCc1ccccc1	0	0	0	0	0	0
COc1ccc2[nH]c3c(N4CCN(Cc5ccc6c(c5)OCO6)CC4)ncnc3c2c1	0	0	0	0	0	21
Cc1ccc(S(=O)(=O)Nc2cccc3ncccc23)s1	0	0	0	0	94	0
N=C1C(c2ccccc2)=C(O)CN1c1cccc(S(=O)(=O)N2CCCCC2)c1	0	0	0	0	0	-
SMILES	Ba/F3 V617F tox	BaF3 parental	b-catenin transl	KLF5 inhibitor	IEC-6 tox	MT stabilize HCS
O=C(O)CSc1cccc[n+]1[O-]	0	0	0	0	0	0
Cc1[nH]c2ccccc2c1/C=N/NC(=O)c1cc(-c2ccccc2)n[nH]1	0	0	0	0	0	-
COC(=O)c1ccccc1NC(=O)CCCn1nc([N+](=O)[O-])c(Br)c1C	0	0	0	0	0	0
COc1ccccc1/C=C/C=N/n1c(-c2n[nH]c3c2CCC3)n[nH]c1=S	0	0	61.8	0	0	-
COn1c(SCc2ccc(C)cc2C)nc2ccccc2c1=O	0	0	51	0	0	41
S=C(Nc1ccc(Cl)cc1)N1CCN(Cc2ccccc2)CC1	28.1	48.9	0	0	0	-
C#CC[N+]1(CC#Cc2ccccc2)CCCCC1	46	59	-	0	0	0
Clc1ccc2[nH]c(-c3ccccc3)cc2c1	0	0	0	0	0	0
O=C(O)c1ccccc1Nc1ccc([N+](=O)[O-])cc1	45	44	0	0	0	0
Cc1ccc(S(=O)(=O)Nc2c(Cl)c(Cl)c(O)c3ccccc23)cc1	-	-	-	0	0	-
O=C(/C(Br)=C/Nc1cc(Cl)ccc1Cl)C(F)(F)F	0	0	0	0	0	0
Cc1c(C(=O)NCc2ccc3c(c2)OCO3)oc2ccc(Br)cc12	0	0	0	0	0	0
COc1ccc2cc(CN(CC3CCCO3)C(=O)Nc3ccccc3OC)c(=O)[nH]c2c1 (centres undefined)	0	0	0	0	0	23
Cc1ccccc1NC(=O)CSc1nnc(C)c2ccccc12	-	-	-	0	0	-
